Source: PubChem BioAssay
TRPC6 inhibitor = mouse TRPC6 channel inhibition. Q61143. HEK293-TRPC6, membrane potential dye, ACh-evoked depolarization; hits give low values. B-score at 10 µM. 310,000 compounds, 1.1% hits;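 active = B-score under library mean minus 3 SD, initial fluorescence not abnormally high, positive integrated signal ratio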;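 note: B-score derived from integrated fluorescence ratio over the kinetic read; more negative B-score means stronger inhibition of depolarization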
TRPC4 potent = allosteric potentiators of mouse TRPC4 channel. Q9QUQ5. B-score at 10 µM. 310,000 compounds, 0.42% hits. HEK293 TRPC4beta/mu-opioid, DAMGO EC20, Fluo-4 Ca2+ flux; hits give high values;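 active = B-score of calcium response area above 5 SD of library B-scores, with initial fluorescence ratio within 5 SD of library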
TRPC6 act = mouse TRPC6 channel activation. Q61143. HEK293-TRPC6 membrane potential dye fluorescence; hits give high values. B-score at 10 µM. 310,000 compounds, 0.13% hits. AID 2550;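 active = B-score of the integrated fluorescence ratio above library mean plus 3 SD, and starting fluorescence ratio within library mean plus 5 SD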;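 note: higher score means more depolarization so channel activation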
Kir21 inh = Kir2.1 (mouse) channel inhibition. AID 1672. P35561. HEK293-Kir2.1, FluxOR thallium flux fluorescence; hits give low values. B-score at 10 µM. 310,000 compounds, 0.85% hits;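 active = fluorescence ratio B-score at or below minus 3 SD of library scores, with starting-brightness B-score within 2 SD, cut at about -4.2 in these data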;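 note: channel flux triggered by added potassium and thallium sulfate stimulus; B-score of peak minus minimum fluorescence over baseline after thallium stimulus; more negative B-score means stronger Kir2.1 block with less thallium influx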
Target sequence (P35561 whole entry, looked up): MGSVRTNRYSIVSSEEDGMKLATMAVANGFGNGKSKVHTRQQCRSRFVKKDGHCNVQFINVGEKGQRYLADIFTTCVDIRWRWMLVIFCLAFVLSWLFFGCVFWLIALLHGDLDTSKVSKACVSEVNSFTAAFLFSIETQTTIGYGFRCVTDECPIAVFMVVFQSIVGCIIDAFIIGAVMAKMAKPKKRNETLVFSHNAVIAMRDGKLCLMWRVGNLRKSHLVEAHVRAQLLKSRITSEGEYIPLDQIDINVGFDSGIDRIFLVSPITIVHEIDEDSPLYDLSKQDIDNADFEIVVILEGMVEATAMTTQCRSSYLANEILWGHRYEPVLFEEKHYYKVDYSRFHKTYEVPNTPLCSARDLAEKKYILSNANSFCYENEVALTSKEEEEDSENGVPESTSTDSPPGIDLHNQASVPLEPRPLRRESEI
TRPC4 agonist = activators of mouse TRPC4 channel; HEK293 TRPC4beta/mu-opioid, Fluo4 calcium fluorescence; hits give high values; B-score at 10 µM; 310,000 compounds, 0.49% hits;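 active = B-score above 5 SD of library B-scores, and initial fluorescence ratio not above library mean plus 5 SD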;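 note: positive B-score marks a calcium rise read as TRPC4 activation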
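Material: TRPC4beta and mu-opioid receptor HEK293 stable cells | Incubation: 45 min room-temperature Fluo4 loading, 110 s read | Detection: Kinetic Fluo4 calcium fluorescence | Measure: Integrated baseline-normalised fluorescence ratio, converted to per-well B score | Benchmarks: Low control buffer alone, high control maximal DAMGO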
TRPC4 block = blocks the mouse TRPC4 cation channel. B-score at 10 µM. HEK293 TRPC4beta/mu-opioid, DAMGO-evoked Fluo4 calcium flux; hits give low values. AID 2247. Q9QUQ5. 300,000 compounds, 0.39% hits;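 active = B-score over 3 SD under the library average, no early fluorescence shift, positive overall ratio signal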
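Assay system – HEK293 line stably carrying TRPC4beta and mu-opioid receptor · Doses – single dose · Detection – Fluo4 calcium-dye fluorescence, kinetic read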
TRPC4 spec 2 = second check of whether TRPC6 inhibitors also affect mouse TRPC4 | shares compounds with TRPC6 inhibitor | 920 compounds, 42% hits | HEK293 TRPC4/MOR, membrane potential dye fluorescence; channel activated by saturating DAMGO dose | inhibition, % at 10 µM;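 active = compounds whose fluorescence signal differed from control wells by over 3 SD, either direction, in both duplicate plates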
TRPC4 spec = selectivity of TRPC6 inhibitors: effect on mouse TRPC4; shares compounds with TRPC6 inhibitor; HEK293 TRPC4/mu-opioid, membrane potential fluorescence; activity change, negative = inhibition, % at 10 µM; 920 compounds, 61% hits;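 active = rise or fall in signal beyond 3 SD of buffer-only wells in both replicate plates, either sign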;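 note: integrated kinetic ratio of fluorescence range over baseline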
HEK293 MPD ctr 2-1 = second check of TRPC6 inhibitor effects in parental HEK293 cells. shares compounds with TRPC6 inhibitor. parental HEK293 membrane potential dye fluorescence; maximal acetylcholine challenge after compound addition. signal change vs control, % at 10 µM. 920 compounds, 31% hits;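 active = membrane potential signal moving either way by over 3 SD of the maximum-effect control, in both duplicate plates, meaning non-specific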
HEK293 MPD ctr-1 = checks TRPC6 inhibitor effects in parental HEK293 cells; shares compounds with TRPC6 inhibitor; parental HEK293 membrane potential dye fluorescence; membrane potential signal change, % at 10 µM; 920 compounds, 60% hits; AID 2780;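 active = membrane potential signal shifting up or down by more than 3 SD of buffer-only wells, on both duplicate plates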
HEK293 MPD ctr-2 = counter-screen for TRPC6 modulators: effect in parental HEK293 cells; shares compounds with TRPC6 inhibitor; membrane potential dye fluorescence; membrane potential signal change, % at 10 µM; 2,400 compounds, 51% hits;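 active = membrane potential signal moves up or down beyond 5 SD from buffer-only wells, on both duplicate plates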
HEK293 MPD ctr 2-2 = parental HEK293 nonspecific activity of TRPC6 modulators, second screen; shares compounds with TRPC6 inhibitor; membrane potential dye fluorescence; after compound, maximal acetylcholine stimulation; inhibition, % at 10 µM; 2,400 compounds, 14% hits; AID 488926;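 active = membrane potential signal drops by more than 5 SD from the mean control signal, in both duplicate plates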
TRPC4/MOR mod = mouse TRPC4 off-target activity of TRPC6 modulators; shares compounds with TRPC6 inhibitor; HEK293 TRPC4/mu-opioid, membrane potential fluorescence; percent change from control (negative = decrease, positive = increase), % at 10 µM; 2,400 compounds, 69% hits;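 active = membrane potential signal moved up or down beyond 5 SD of buffer control wells, in both duplicate plates, actives on both sides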
TRPC4 ctr inh 2 = second selectivity test of TRPC6 modulators against mouse TRPC4 | AID 488928 | HEK293 TRPC4/mu-opioid, membrane potential dye fluorescence; stimulated with maximal-effect DAMGO | inhibition, % at 10 µM | shares compounds with TRPC6 inhibitor | 2,400 compounds, 55% hits;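 active = drop in membrane potential signal beyond 5 SD of the control wells in both duplicate plates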;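 note: TRPC4 counter screen for TRPC6 hits run under conditions tuned for TRPC6 not TRPC4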
TRPC6 inh conf = mouse TRPC6 inhibitor confirmation. 3,300 compounds, 43% hits. inhibition, % at 10 µM. HEK293-TRPC6, membrane potential dye, ACh-evoked depolarization. shares compounds with TRPC6 inhibitor;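 active = fluorescence ratio falls more than 5 SD below the full-stimulation control mean, in both duplicate runs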;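 note: integrated fluorescence ratio of peak minus minimum over baseline after agonist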
TRPC6 act confirm = confirmation of mouse TRPC6 activators | 2,800 compounds, 11% hits | shares compounds with TRPC6 inhibitor | activation, % at 10 µM | HEK293-TRPC6 membrane potential dye fluorescence, FDSS | AID 488961;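 active = ratio signal rise beyond 5 SD above unstimulated control wells' mean, seen in both duplicate runs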
Large screens that a line does not name were inactive (follow-up assays come after a bar, where shown). Rows were chosen to be rich in hits. Some 2.9% of all compounds tested hit in one or more screens of this group.

CN1CCN(Cc2ccc(Sc3ccc(Cl)cc3)c([N+](=O)[O-])c2)CC1	TRPC6 inhibitor -6.52, Kir21 inh -5.29 | HEK293 MPD ctr-2 inactive | HEK293 MPD ctr 2-2 inactive | TRPC4/MOR mod -13.5% | TRPC4 ctr inh 2 52.5% | TRPC6 inh conf 43.5% | TRPC6 act confirm inactive
CCOC(=O)c1cnc(SCC(=O)c2ccc(Cl)cc2)nc1N	none
CNCCCOc1ccc(Cl)cc1C(C)(C)C	TRPC6 inhibitor -6, TRPC4 potent 50 | HEK293 MPD ctr-2 inactive | HEK293 MPD ctr 2-2 inactive | TRPC4/MOR mod inactive | TRPC4 ctr inh 2 inactive | TRPC6 inh conf inactive | TRPC6 act confirm inactive
COCC(C)NC(=O)c1ccc(CN2CCc3ccccc3C2)cc1 (centres undefined)	TRPC6 inhibitor -6.9 | TRPC4 spec 2 inactive | TRPC4 spec inactive | HEK293 MPD ctr 2-1 inactive | HEK293 MPD ctr-1 0.8% | TRPC6 inh conf inactive | TRPC6 act confirm inactive
Cc1ccc(S(=O)(=O)N2CCC(=O)N(CCOC(=O)Nc3cccc(Cl)c3)CC2)cc1	TRPC6 inhibitor -10, TRPC6 act 16 | HEK293 MPD ctr-2 inactive | HEK293 MPD ctr 2-2 inactive | TRPC4/MOR mod inactive | TRPC4 ctr inh 2 inactive | TRPC6 inh conf 108% | TRPC6 act confirm 160%
O=C(Cc1c(O)c2ccccc2oc1=O)c1ccc(C(F)(F)F)cc1	none
Cc1nnc2n(-c3ccccc3)c(=O)c3c4c(sc3n12)CCCC4	none
Cc1cccc(NCC(=O)N/N=C\c2c[nH]c3ccccc23)c1	TRPC6 inhibitor -5.8 | HEK293 MPD ctr-2 -63% | HEK293 MPD ctr 2-2 inactive | TRPC4/MOR mod -20% | TRPC4 ctr inh 2 40% | TRPC6 inh conf 38% | TRPC6 act confirm inactive
CCn1c(=NC(=O)CSC(C)=O)sc2cc(OC)ccc21	TRPC6 act 17 | HEK293 MPD ctr-2 inactive | HEK293 MPD ctr 2-2 inactive | TRPC4/MOR mod 9.0% | TRPC4 ctr inh 2 inactive | TRPC6 act confirm 152%
O=C(O)CCc1ccccc1OC(=O)c1ccccc1	none
Nc1c2c(nc3ccc(Br)cc13)N(Cc1ccccc1)CC2	none
CCCCN(C)C(=O)c1cn(CC)c2ccc(S(=O)(=O)N(C)C)cc2c1=O	none
COc1ccc(Cl)cc1N/C(N)=N/c1nc(C)cc(C)n1	TRPC6 inhibitor -5.64, TRPC4 block -7 | HEK293 MPD ctr-2 inactive | HEK293 MPD ctr 2-2 inactive | TRPC4/MOR mod -10.0% | TRPC4 ctr inh 2 inactive | TRPC6 inh conf inactive | TRPC6 act confirm inactive
Cc1cccc(NS(=O)(=O)c2cccc(C(=O)NCC3(N4CCCCC4)CCCCC3)c2)c1	TRPC6 inhibitor -5 | HEK293 MPD ctr-2 inactive | HEK293 MPD ctr 2-2 inactive | TRPC4/MOR mod inactive | TRPC4 ctr inh 2 72% | TRPC6 inh conf 52%
COc1ccc(OC)c2c(C)cc(N3CCN(C(=O)c4ccc(F)cc4)CC3)nc12	TRPC6 inhibitor -5.7 | HEK293 MPD ctr-2 -244% | HEK293 MPD ctr 2-2 inactive | TRPC4/MOR mod -44% | TRPC4 ctr inh 2 42% | TRPC6 inh conf inactive | TRPC6 act confirm inactive
CCOC1(C(F)(F)F)NC(=O)N(Cc2ccc(OC)cc2)C1=O (centres undefined)	none
CC1(C)CN=c2s/c(=C\c3ccc(Cl)cc3)c(=O)n2C1	TRPC6 inhibitor -7.3, TRPC4 potent 16 | TRPC4 spec 2 54% | TRPC4 spec -10% | HEK293 MPD ctr 2-1 inactive | HEK293 MPD ctr-1 inactive | TRPC6 inh conf inactive | TRPC6 act confirm inactive
CCc1cc2c(-c3ccccc3)cc(=O)oc2c(CN2CCOCC2)c1O	TRPC6 inhibitor -5.1 | HEK293 MPD ctr-2 inactive | HEK293 MPD ctr 2-2 inactive | TRPC4/MOR mod 14% | TRPC4 ctr inh 2 inactive | TRPC6 inh conf 50%
COc1ccccc1-n1c(SCC(=O)O)nc2c(sc(=S)n2-c2ccccc2C)c1=O	none
COc1cc2c(cc1OC)C1(Nc3c-2c(Cc2ccccc2)nn3-c2ccccc2)C(=O)Nc2ccccc21 (centres undefined)	TRPC6 inhibitor -6.8 | TRPC4 spec 2 inactive | TRPC4 spec -9.5% | HEK293 MPD ctr 2-1 inactive | HEK293 MPD ctr-1 inactive | TRPC6 inh conf inactive | TRPC6 act confirm inactive
CC1CCN(S(=O)(=O)c2cc(Cl)ccc2Br)CC1	none
COc1ccc(OC)c(NC(=S)N2CCC(C(O)(c3ccccc3)c3ccccc3)CC2)c1	none
Oc1ccc(-c2nc3ccccc3s2)c(O)c1	TRPC6 inhibitor -5.37 | HEK293 MPD ctr-2 inactive | HEK293 MPD ctr 2-2 inactive | TRPC4/MOR mod inactive | TRPC4 ctr inh 2 inactive | TRPC6 inh conf inactive | TRPC6 act confirm inactive
CC(C)(C)N=C1NN=C(c2ccc(Cl)cc2)CS1	none
CN1CCc2c(sc3c2c(=O)n(-c2cccc(Cl)c2)c2nncn32)C1	TRPC6 inhibitor -5.5 | HEK293 MPD ctr-2 inactive | HEK293 MPD ctr 2-2 inactive | TRPC4/MOR mod 7.0% | TRPC4 ctr inh 2 inactive | TRPC6 inh conf inactive | TRPC6 act confirm inactive
